Measured values published in ChEMBL document CHEMBL1132958, “Design of monocyclic (1-3) and dicyclic (1-3/4-10) gonadotropin releasing hormone (GnRH) antagonists” (J Med Chem, 2000).

Target: T1, Gonadotropin-releasing hormone receptor (Rattus norvegicus, UniProt P30969)
T1 sequence (P30969 whole entry): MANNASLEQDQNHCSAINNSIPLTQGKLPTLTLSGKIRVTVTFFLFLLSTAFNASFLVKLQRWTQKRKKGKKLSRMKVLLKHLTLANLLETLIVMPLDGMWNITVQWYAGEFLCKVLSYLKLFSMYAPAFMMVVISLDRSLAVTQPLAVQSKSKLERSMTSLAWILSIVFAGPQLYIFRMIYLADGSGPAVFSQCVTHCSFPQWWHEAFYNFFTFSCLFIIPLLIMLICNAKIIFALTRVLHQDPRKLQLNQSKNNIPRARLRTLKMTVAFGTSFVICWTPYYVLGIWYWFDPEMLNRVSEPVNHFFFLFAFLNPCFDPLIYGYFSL
Test: Competitive radioligand binding assay for rat Gonadotropin-releasing hormone receptor cells stably transfected in human HEK293
In short: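 Membranes from HEK-293 cells stably expressing rat GnRH receptor (5% sucrose homogenate; nuclei removed at 3000g, membranes pelleted at 20000g, 4 °C), 7 µg protein in 10 mM Hepes pH 7.5, 150 mM NaCl, 0.1% BSA. Competitor at varying concentrations vs des-Gly10-[125I-Tyr5,DAla6,NMeLeu7,Pro9-NHEt]GnRH (~100 000 cpm), 90 min; PEI-coated GF/C filtration, PBS wash, γ counting. Ki by nonlinear least-squares fit; ≥3 independent experiments, mean ± SEM.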

`CC(=O)N[C@@H]1CCC(=O)NCCC(=O)NCCCC[C@H](C(=O)N[C@@H](CO)C(=O)N[C@@H](Cc2ccc(O)cc2)C(=O)N[C@H](Cc2ccc3ccccc3c2)C(=O)N[C@@H](CC(C)C)C(=O)N[C@@H](CCCN=C(N)N)C(=O)N2CCC[C@H]2C(=O)N[C@H](C)C(N)=O)NC(=O)[C@@H](Cc2ccc(Cl)cc2)NC1=O` and `CC(=O)N[C@@H]1CCC(=O)NCC(=O)NCCCC[C@H](C(=O)N[C@@H](CO)C(=O)N[C@@H](Cc2ccc(O)cc2)C(=O)N[C@H](Cc2ccc3ccccc3c2)C(=O)N[C@@H](CC(C)C)C(=O)N[C@@H](CCCN=C(N)N)C(=O)N2CCC[C@H]2C(=O)N[C@H](C)C(N)=O)NC(=O)[C@@H](Cc2ccc(Cl)cc2)NC1=O` are within 1.5-fold of each other in Ki: 2.2 nM for the first, 1.5 nM for the second.

`CC(=O)N[C@@H]1CNC(=O)C[C@H](C(=O)N[C@@H](CO)C(=O)N[C@@H](Cc2ccc(O)cc2)C(=O)N[C@H](Cc2ccc3ccccc3c2)C(=O)N[C@@H](CC(C)C)C(=O)N[C@@H](CCCN=C(N)N)C(=O)N2CCC[C@H]2C(=O)N[C@H](C)C(N)=O)NC(=O)[C@@H](Cc2ccc(Cl)cc2)NC1=O` and `CC(=O)N[C@@H]1CC(=O)NCCC[C@H](C(=O)N[C@@H](CO)C(=O)N[C@@H](Cc2ccc(O)cc2)C(=O)N[C@H](Cc2ccc3ccccc3c2)C(=O)N[C@@H](CC(C)C)C(=O)N[C@@H](CCCN=C(N)N)C(=O)N2CCC[C@H]2C(=O)N[C@H](C)C(N)=O)NC(=O)[C@@H](Cc2ccc(Cl)cc2)NC1=O` are within 1.5-fold of each other in Ki: 1.7 nM for the first, 1.6 nM for the second.

Going from `CC(=O)N[C@@H]1CC(=O)NCCCC[C@H](C(=O)N[C@H]2CC(=O)NC[C@@H](C(N)=O)NC(=O)[C@@H]3CCCN3C(=O)[C@H](CCCN=C(N)N)NC(=O)[C@H](CC(C)C)NC(=O)[C@@H](Cc3ccc4ccccc4c3)NC(=O)[C@H](Cc3ccc(O)cc3)NC2=O)NC(=O)[C@@H](Cc2ccc(Cl)cc2)NC1=O` to `CC(=O)N[C@@H]1CCC(=O)NCC(=O)NCCC[C@H](C(=O)N[C@@H](CO)C(=O)N[C@@H](Cc2ccc(O)cc2)C(=O)N[C@H](Cc2ccc3ccccc3c2)C(=O)N[C@@H](CC(C)C)C(=O)N[C@@H](CCCN=C(N)N)C(=O)N2CCC[C@H]2C(=O)N[C@H](C)C(N)=O)NC(=O)[C@@H](Cc2ccc(Cl)cc2)NC1=O`, the Ki rises from 1.2 nM to 4.2 nM (3.5-fold). The first binds more tightly here.

Compared with `CC(=O)N[C@@H]1CCC(=O)NCCC[C@H](C(=O)N[C@@H](CO)C(=O)N[C@@H](Cc2ccc(O)cc2)C(=O)N[C@H](Cc2ccc3ccccc3c2)C(=O)N[C@@H](CC(C)C)C(=O)N[C@@H](CCCN=C(N)N)C(=O)N2CCC[C@H]2C(=O)N[C@H](C)C(N)=O)NC(=O)[C@@H](Cc2ccc(Cl)cc2)NC1=O`, `CC(=O)N[C@@H]1CCC(=O)NCCCC[C@H](C(=O)N[C@@H](CO)C(=O)N[C@@H](Cc2ccc(O)cc2)C(=O)N[C@H](Cc2ccc3ccccc3c2)C(=O)N[C@@H](CC(C)C)C(=O)N[C@@H](CCCN=C(N)N)C(=O)N2CCC[C@H]2C(=O)N[C@H](C)C(N)=O)NC(=O)[C@@H](Cc2ccc(Cl)cc2)NC1=O` is 11-fold lower in Ki: 5.2 nM for the first, 0.47 nM for the second.

Going from `CC(=O)N[C@@H]1CC(=O)NCC(=O)NCC[C@H](C(=O)N[C@@H](CO)C(=O)N[C@@H](Cc2ccc(O)cc2)C(=O)N[C@H](Cc2ccc3ccccc3c2)C(=O)N[C@@H](CC(C)C)C(=O)N[C@@H](CCCN=C(N)N)C(=O)N2CCC[C@H]2C(=O)N[C@H](C)C(N)=O)NC(=O)[C@@H](Cc2ccc(Cl)cc2)NC1=O` to `CC(=O)N[C@@H]1CCC(=O)NCC(=O)NCC[C@H](C(=O)N[C@@H](CO)C(=O)N[C@@H](Cc2ccc(O)cc2)C(=O)N[C@H](Cc2ccc3ccccc3c2)C(=O)N[C@@H](CC(C)C)C(=O)N[C@@H](CCCN=C(N)N)C(=O)N2CCC[C@H]2C(=O)N[C@H](C)C(N)=O)NC(=O)[C@@H](Cc2ccc(Cl)cc2)NC1=O`, the Ki rises from 0.7 nM to 20.3 nM (29-fold). The first binds more tightly here.

`CC(=O)N[C@@H]1CC(=O)NCCC(=O)NCC[C@H](C(=O)N[C@@H](CO)C(=O)N[C@@H](Cc2ccc(O)cc2)C(=O)N[C@H](Cc2ccc3ccccc3c2)C(=O)N[C@@H](CC(C)C)C(=O)N[C@@H](CCCN=C(N)N)C(=O)N2CCC[C@H]2C(=O)N[C@H](C)C(N)=O)NC(=O)[C@@H](Cc2ccc(Cl)cc2)NC1=O` was tested, and the Ki was 0.32 nM.
